By IC50 is commonly meant the concentration at which inhibition is half-maximal.

Series [1] relates to A549. As to the kind of experiment: Cytotoxicity against human A549 cells after 24 hrs by HTCFA. The series is classed as functional, cell-based. The note with it: A549, 24 h. Put shortly:
(§1)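 Clonogenic (HTCFA) assay on adherent A549 cells seeded in triplicate at 10^2–10^5 cells per well; after 24 h, medium replaced by serum-free UltraCulture and cells exposed 24 h to 6–8 concentrations from fresh DMSO solutions (final DMSO 1%).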

The test system of series [2] is A549. As to the kind of experiment: Ratio of IC50 for human A549 cells to IC50 for human A549 cells in presence of cleaving enzyme. Type of series: functional. The gist of the method: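 QIC50 is the IC50 of the prodrug alone divided by its IC50 with the cleaving glycosidase present. Both values come from the 24 h exposure A549 clonogenic assay with 9–10 days of outgrowth and methylene blue colony counts.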

Series [3] can be described thus: Stability in ultraculture medium after 24 hrs by HPLC-MS. The series is classed as physicochemical. The following applies: read-out: Stability. The gist of the method:
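Compound held in UltraCulture medium at 37 °C for 24 h. The fraction remaining was quantified by HPLC-MS peak area (AUC) on a C12 reversed-phase column.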

Series [4] concerns A549. As to the kind of experiment: Cytotoxicity against human A549 cells after 24 hrs in presence of cleaving enzyme by HTCFA. The series is classed as functional, cell-based. The following applies: A549, 24 h. The gist of the method: as §1

As for `C[C@H]1[C@@H]2CN(C(=O)c3cc4cc(OCCN(C)C)ccc4[nH]3)C3=CC(=O)c4ccccc4[C@@]312`, it took 0.75 nM to reach half-maximal inhibition in series [1] (IC50).

Consider `C[C@@H](Cl)[C@@H]1CN(C(=O)c2cc3cc(OCCN(C)C)ccc3[nH]2)c2cc(O[C@@H]3O[C@H](CO)[C@H](O)[C@H](O)[C@H]3O)c3ccccc3c21`, for which the concentration for half-maximal inhibition (IC50) in series [1] turned out to be 3600 nM; in series [4], 0.8 nM. The “Ratio IC50” value in series [2] came to 4800. In addition, the remaining at 24 h in series [3] is 27%.

In turn, `C[C@@H](Cl)[C@@H]1CN(C(=O)c2cc3cc(OCCN(C)C)ccc3[nH]2)c2cc(O)c3ccccc3c21` yielded an IC50 in series [1] of 0.75 nM.

The record behind these values is ChEMBL document CHEMBL1139390, “Synthesis and biological studies of different duocarmycin based glycosidic prodrugs for their use in the antibody-directed enzyme prodrug therapy” (J Med Chem, 2009).
